According to ChEMBL document CHEMBL4513216, “Probing the Open Global Health Chemical Diversity Library for Multistage-Active Starting Points for Next-Generation Antimalarials” (ACS Infect Dis, 2020):

Test: Toxicity liver stage against HepG2, at 10uM
Type: cell-based
Design: test concentration 10 uM, cell line HepG2-A16-CD81EGFP
Conditions: human, HepG2-A16-CD81EGFP cells; read-out: INHIBITION
Summary of the method: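 Uninfected HepG2-A16-CD81EGFP cells, 3 × 10^3 per well, 1536-well, plated on prespotted compound at 10 μM final, parasite-free screening media added to match infected plates; puromycin 10 μM positive, DMSO 0.5% negative; run in parallel with 48 h PbLuc assay at 37 °C, 5% CO2; viability by CellTiter-Glo luminescence, normalized to controls.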

Structure (SMILES)	cytotoxicity at 10 µM [%]
CC(C)(C)OC(=O)NC(C)(C)c1noc(Cn2ccnc2)n1	8.73
O=C(CSC1=NS(=O)(=O)c2cc(F)ccc2N1)c1ccccc1	-10.7
Oc1ccccc1CN1CCCCCC1c1cccs1 (stereo not drawn)	-3.2
Nc1c(N2CCCCC2)ncnc1N1CCOCC1	3.66
Cc1nn(-c2ccc(C(=O)O)cc2)c2c1C(CC(C)C)SCC(=O)N2 (stereo not drawn)	-2.43
COCCNC(=O)Cn1cc(OCc2ccccc2F)c(=O)cc1CO	-173
Cc1nc(C)c(C(=O)Nc2cc(N3CCC(C)CC3)ncn2)s1	-8.11
CN(C)C(=O)NCc1ncn2c1CN(S(C)(=O)=O)CCC2	11
O=C(c1nc2c(s1)CCCN2CC1CC1)N1CCCC1	15.2
CC(=O)c1nn(-c2ccccc2)c(C)c1C(C)=O	2.27
Cc1cccc2c1cnn2CCC(=O)NCC(=O)N(C)C	7.03
CCc1c(C)nc2cc(-c3nccn3C)nn2c1N1CCCC(CO)C1 (stereo not drawn)	3.06
COc1ccccc1OCc1nc(C(C)C)no1	14
CCCC(C)CS(=O)(=O)NCCc1csc(N2CCCC2)n1 (stereo not drawn)	7.47
CCN1CCCCC1C(=O)N1CCC(OC2CCCC2)CC1 (stereo not drawn)	-20.6
Cc1nnc(CSc2n[nH]c(-c3ccccn3)n2)o1	5.81
Cn1cc(NS(=O)(=O)CC2CCCCO2)cn1 (stereo not drawn)	-5.41
CC(C)(C)OCCN1CCCC1c1nc(Cc2ccc(F)cc2)no1 (stereo not drawn)	-7.1
O=C(c1ccoc1)N1CCC(NCc2cccnc2)CC1	8.21
CC(CCc1ccccc1F)C(=O)NS(=O)(=O)CC1CC1 (stereo not drawn)	-5.36
CCC(C)NC(=O)CN1CCC2(CC1)OCCO2 (stereo not drawn)	-4.92

Structure (SMILES)	cytotoxicity at 10 µM [%]
CC(C)NC(=O)CCNC(=O)c1cnc(Cc2ccc(F)cc2)s1	2.87
CCN(C(=O)CSc1ccc(C(F)(F)F)cn1)C1CC1	7.77
CN(C)CCN(Cc1ccc(Cl)cc1)C(=O)c1ccncc1	7.99
COc1cc(NC(=O)c2ccc(Cl)cc2F)c(C(=O)N(C)C)cc1OC	-18.9
CC(CN1CCCC1=O)NC(=O)c1cc(-c2cccc(Cl)c2)no1 (stereo not drawn)	5.75
COC(=O)c1ccc(S(=O)(=O)N(C)CC(N)=O)c(Cl)c1	-1.65
CC(C)(C)c1nc(CN(CCC2CCCCC2)CC(N)=O)no1	-3.08
Cc1nc(C2CCCCC2)sc1C(=O)O	15
CC1CCC(O)(CN2CCN(CCNC(=O)C3CCC3)CC2)CC1 (stereo not drawn)	-0.118
Cc1cc(C)n(C2CN(c3ncnc4[nH]ccc34)C2)n1	6.59
O=C(C1CCCN1S(=O)(=O)C1CCCC1)N1CCSCC1 (stereo not drawn)	4.71
Cc1nccn1-c1ccc(CNC(=O)c2ccc[nH]2)cn1	-14.2
CC(C)NC(=O)CCCn1cnc2ccccc2c1=O	15.2
COc1cccc(C2CN(CCc3ccncc3)CCO2)c1 (stereo not drawn)	-10.1
Cc1noc(COCC(=O)Nc2ccc(Br)c(C)n2)n1	6.19
Cc1ccccc1NS(=O)(=O)c1ccc(C(=O)O)cc1F	7.94
COc1cc(N2CCC3(CC2)OCC(=O)NC3C)ncn1 (stereo not drawn)	1.95
CCOC1COC2(CCN(c3ncc(C)cn3)CC2)C1 (stereo not drawn)	7.21
O=C(c1ccncc1)N1C[C@@H](OCc2cccnc2)[C@H]2OCCC[C@H]21	0.866
Cn1cnc(-c2cc(C(=O)N3CCOCC3)c3ccccn23)c1	4.79
C[C@@H]1CN(C2Cc3ccccc3C2)CC[C@@]1(O)C1CCOCC1	-4.04

Structure (SMILES)	cytotoxicity at 10 µM [%]
Cc1cc(C(=O)N2CCCCC2c2nc3cc(F)ccc3[nH]2)nn1C (stereo not drawn)	4.42
Cc1ccc(-c2ccnc(NC(C)c3n[nH]c(=O)[nH]3)n2)c(C)n1 (stereo not drawn)	1.33
Cc1nc2c(c(NC3CC3)n1)CCN(C(=O)CCc1cccnc1)CC2	-9.1
O=C(NCC(F)F)c1ccc(S(=O)(=O)NCCc2c[nH]cn2)cc1	-1.99
CCS(=O)(=O)c1ncc(CN(C)Cc2cccc(OC)c2)n1CCOC	-0.636
C[C@H](NC(=O)c1cccc(CCC(C)(C)O)c1)C(N)=O	-0.511
Cc1cc(C(=O)N2CC[C@H](N3CCOCC3)[C@H](CCCO)C2)c(C)n1C	-138
Cc1ccc(NC(=O)CN[C@H](C(N)=O)C(C)C)cc1F	11
CNC(=O)[C@@H]1C[C@@H](NC(=O)CCCc2cccs2)CN1C1CCOCC1	-0.828
Cc1ccccc1N1CCN(C(=O)c2cscn2)C(C)C1 (stereo not drawn)	0.403
O=C(c1sccc1Cl)N1CCC(Cn2cc(CO)nn2)CC1	-7.12
O=c1[nH]c(-c2ccc(Cl)cc2)nc2c1CCNC2	4.42
O=C(COc1cccc(F)c1)N1C[C@H](CO)C[C@H](CN2CCCC2)C1	1.76
Cc1cc(C(F)(F)F)cc(N2CCC3(CCC(=O)N(CCO)C3)CC2)n1	8.09
CC(C)[C@]1(O)CN(C(=O)COCC(N)=O)C[C@H]1C	7.37
Cn1ccc2c(-c3nccc(N)n3)ccnc21	-16
CC1CN(Cc2nc(Cc3ccccc3F)no2)CCN1C (stereo not drawn)	-7.44
Cn1cc(C(=O)N2CCCC(C(=O)CCc3ccccc3)C2)cn1 (stereo not drawn)	-5.16
NC(=O)c1ccc(C2CCCN2C(=O)CCc2nc3ccccc3s2)s1 (stereo not drawn)	-8.8
Cc1nn(C)c2nc(NC3CCNCC3)sc12	-10.4
Cc1cc(CN2CCC(CNC(=O)CN3CCCCCC3)C2)[nH]n1 (stereo not drawn)	-131

Structure (SMILES)	cytotoxicity at 10 µM [%]
COc1cccc2c1OCC(C(=O)N1CCC(NS(C)(=O)=O)CC1)C2 (stereo not drawn)	1.49
Cc1n[nH]c(C)c1CCC(=O)N1CCc2c(nc[nH]c2=O)C1	-5
CCCN(C)S(=O)(=O)N1CCCC1c1ccco1 (stereo not drawn)	-8.72
CCOc1ccc(C(=O)N2CCCC(n3nc(C)nc3C)C2)cc1 (stereo not drawn)	-4.34
COc1cc(C(=O)Nc2cn[nH]c2)ccc1C	-7.33
CC(OCC1CC1)C(=O)N1CCCN(c2ncccc2C#N)CC1 (stereo not drawn)	-11.6
CN(CCC#N)C(=O)CN1CCCC1c1ccsc1 (stereo not drawn)	-5.26
CCc1n[nH]c(C2CN(C(=O)c3ncoc3C(C)C)CCO2)n1 (stereo not drawn)	-9.8
Cc1nc(CN2CCC(N(C)Cc3noc(C4CC4)n3)C2)oc1C (stereo not drawn)	-11.1
CN(C)c1ccnc(C2CCCN2)n1 (stereo not drawn)	1.76
CC1(C)CC(N(Cc2ccccc2)Cc2ncc[nH]2)CC(C)(C)N1	0.385
O=C(NC1CC1)[C@H]1CC[C@@H]2[C@@H](CCN2CCOCc2ccccc2)O1	-115
COCC(=O)N1CCC2(CCN(Cc3ccc(C)cc3)CC2)CC1	6.68
COCCN1C(=O)CC[C@@H]2[C@@H]1CCN2Cc1c(C)noc1C	6.57
CNC(=O)[C@H]1C[C@H]2OCC[C@H]2N(CC2CCOCC2)C1	6.46
COc1cc(N2CCC3(CCCN(C(=O)c4cnccn4)C3)C2)ncn1 (stereo not drawn)	-2.48
CCOC[C@]12COC[C@H]1CN(Cc1ccc(F)c(F)c1)C2	-107
COCCN1CCO[C@@H]2CN(C(=O)Cc3cccc(F)c3)CC[C@@H]2C1	5.95
COc1ccc(C2Nc3ccccc3N=C3CNC(=O)C32)cc1OC (stereo not drawn)	5.56
CC(C)CCN1C[C@@H]2C[C@H](C(=O)N3CCCC3)[C@H](C1)O2	4.82
